{"data": "Measurements pooled from the literature", "target": "Serine/threonine-protein kinase STK11 (STK11, Homo sapiens, UniProt Q15831)", "Sequence (Q15831 1-433, as in one of the studies)": "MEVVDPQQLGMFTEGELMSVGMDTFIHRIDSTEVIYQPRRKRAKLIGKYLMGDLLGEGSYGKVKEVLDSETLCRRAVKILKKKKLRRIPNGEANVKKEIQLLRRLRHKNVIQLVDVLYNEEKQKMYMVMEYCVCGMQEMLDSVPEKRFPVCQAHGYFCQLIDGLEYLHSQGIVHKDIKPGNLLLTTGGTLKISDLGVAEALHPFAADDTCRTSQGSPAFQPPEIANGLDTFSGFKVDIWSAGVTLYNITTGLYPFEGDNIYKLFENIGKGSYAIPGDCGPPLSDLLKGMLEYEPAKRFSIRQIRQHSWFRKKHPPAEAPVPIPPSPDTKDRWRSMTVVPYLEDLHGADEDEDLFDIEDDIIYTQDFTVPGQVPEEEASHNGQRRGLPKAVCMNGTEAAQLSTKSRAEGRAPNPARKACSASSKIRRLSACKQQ", "note": "Lines come from different studies, so protocols differ."}
{"Structure (SMILES)": "COc1ccc2[nH]c3c4[nH]c5ccc(OC)cc5c4c4c(c3c2c1)C(=O)NC4=O", "assay": "binding, competition with immobilised ligand", "conditions": "1 µM", "endpoint": "remaining binding", "result": "99%"}
{"Structure (SMILES)": "C=CC(=O)N1CCC([C@@H]2CCNc3c(C(N)=O)c(-c4ccc(Oc5ccccc5)cc4)nn32)CC1", "assay": "enzyme activity, inhibitor", "conditions": "1 µM", "endpoint": "inhibition", "result": "10%"}
{"Structure (SMILES)": "C#Cc1cnc(Nc2ccnc(CO)c2)nc1Nc1ccccc1S(C)(=O)=NC#N (stereo not drawn)", "assay": "cell-free assay", "conditions": "1 µM", "endpoint": "remaining signal", "result": "45%"}
{"Structure (SMILES)": "CCCCC(=O)Nc1ccc(-c2ccc3ncn(CCC)c(=O)c3c2)cn1", "assay": "binding, competition with immobilised ligand", "conditions": "0.5 µM", "endpoint": "remaining binding", "result": "84%"}
{"Structure (SMILES)": "C[C@H]1CC[C@H](n2c3cnccc3c3cnc(Nc4ccc5c(n4)CCN(C(=O)CO)C5)nc32)CC1", "assay": "binding, competition with immobilised ligand", "conditions": "1 µM", "endpoint": "remaining binding", "result": "71%"}
{"Structure (SMILES)": "CC(C)S(=O)(=O)c1ccc2nccc(Nc3ccc4sc(C5CCCC5)nc4c3)c2c1", "assay": "enzyme activity, inhibitor", "conditions": "1 µM", "endpoint": "activity vs control", "result": "109%"}
{"Structure (SMILES)": "N#Cc1ccc(NC(=O)Nc2ccccc2)cc1", "assay": "cell-free assay, competition with immobilised ligand", "conditions": "25 µM", "endpoint": "remaining binding", "result": "85%"}
{"Structure (SMILES)": "CO[C@@H]1[C@H](N(C)C(=O)c2ccccc2)C[C@H]2O[C@]1(C)n1c3ccccc3c3c4c(c5c6ccccc6n2c5c31)C(=O)NC4", "assay": "enzyme activity, inhibitor", "conditions": "1 µM", "endpoint": "inhibition", "result": "94%"}
{"Structure (SMILES)": "COc1ccc2oc(-c3ccc4nc(N)oc4c3)c/c(=N\\c3ccccc3NC(=O)CCN)c2c1", "assay": "binding", "conditions": "1 µM", "endpoint": "remaining binding", "result": "99%"}
